According to the RNAGym collection of RNA variant scans (doi:10.1126/science.aae0568):
Variants at the floor of the assay were thinned out.

B1: tRNA (parent)
chain: GUUCCGUUGGCGUAAUGGUAACGCGUCUCCCUCCUAAGGAGAAGACUGCGGGUUCGAGUCCCGUACGGAACG

Variants of: B1
Test: yeast fitness relative to wild type (ratio to wild type); higher = fitter; tRNA-Arg(CCU), competitive growth, 37 C, YPD
Summary of the method: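 For this measurement, the tRNA-Arg(CCU) gene was varied by chemical synthesis at a 3% per-site mutation rate across 69 sites, and each variant was placed at the native genomic locus in Saccharomyces cerevisiae. The pooled strains went through a 24-hour competition in YPD at 37°C in six parallel replicates, with amplicons from start and end populations read by 100-nucleotide paired-end sequencing. Darwinian fitness relative to wild type followed from the change in each genotype's frequency. Genotypes needed ≥ 100 starting reads, and estimates < 0.5 were set to 0.5.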

Variant	yeast fitness
G9A U28A C60G	≤ 0.5
G9A U16C A69C	0.763
G9C C34G A70G	≤ 0.5
G9A U16C U32G G48C	≤ 0.5
G9C C22A C34A C55G A65G	0.526
G9C C11U C30G A43C	≤ 0.5
G9C A20U U47C	≤ 0.5
G9C A37C C46U U53A	≤ 0.5
G9C A57U C60A	0.727
G9A G48C A70C	1.08
G9C C24G G39C C55U A65C	≤ 0.5
G9C C27A C29U A37C	0.637
G9C A45U C55G C61U	≤ 0.5
G9C C29U C34G G48C C62U	0.782
G9A U28G A45C	≤ 0.5
G9C C27A C30A	≤ 0.5
G9A G68C	0.857
G9C A14U C62G	≤ 0.5
G9C G10C C33U	≤ 0.5
G9A U16C U28G U59A	≤ 0.5
G9C A21U C66A	0.585
G9A U16C A57G	0.598
G9C C22A G48C G63C	≤ 0.5
G9C A36G A70G	≤ 0.5

Variant	yeast fitness
G9C C11G A57C A70C	≤ 0.5
G9C A42G A57U	0.521
G9C C22G C30A A42U U59C	≤ 0.5
G9A G48A A70U	1.25
G9A G44C G58A	0.766
G9C G10A G12C C22U A45U	≤ 0.5
G9A U16C U19G C27A C33U U53C A65U C66U	≤ 0.5
G9C C24G C33G U35A G48C C66A	≤ 0.5
G9A U19A A65C	0.746
G9C C29U C30A G56A	≤ 0.5
G9C C61G	0.61
G9C C61U	0.844
G9C A20G U35C A36G U59A C66G	≤ 0.5
G9A U32C C33G A37G G52A C55U G63A A65U	≤ 0.5
G9C A15C U53C C55G	≤ 0.5
G9C C11G C24U C31U G67U	≤ 0.5
G9A U13A U47A C60A	≤ 0.5
G9C A65G	0.78
G9C A65U	0.774
G9C A20U U28A A42U G48A	≤ 0.5
G9A U53C	0.77
G9C C31G A40C C66U	≤ 0.5
G9C C29G C30G G41A	≤ 0.5
G9A U26G C55G	0.57

Variant	yeast fitness
G9C A42C	0.684
G9C C30A C60U	0.655
G9C C31A C62G C66U	≤ 0.5
G9C C31U	0.676
G9C C31G	0.66
G9A G56U G58A	0.563
G9C C34U	0.776
G9C C34G	0.548
G9C C34A	0.536
G9C C46U G48C C62U	≤ 0.5
G9C G10C C33U G48C C55G	≤ 0.5
G9C A14G C49G	≤ 0.5
G9C C22U G48C G51C	0.595
G9C C30G G68C	≤ 0.5
G9C A20G U26C	≤ 0.5
G9C C31G U32G	≤ 0.5
G9C C61A G67A	≤ 0.5
G9A U28C A70G	0.673
G9C G12A C29A G38A A69G	≤ 0.5
G9C A36C C61A	0.616
G9A G48C G68C	0.603
G9C C49G	0.63
G9C C49U	0.703
G9C A14U U28C U35G	0.623

Variant	yeast fitness
G9A U54C G56A	0.661
G9C A37G	0.623
G9A G44A C55A A57U	≤ 0.5
G9C A15C C31G A40G A43U	≤ 0.5
G9C A45U C55G	0.533
G9A U59A C66A	0.55
G9C C33A A43C	≤ 0.5
G9C A14U A21C	0.61
G9C C27A A70G	0.539
G9C C24G G41A G52A C66U	0.602
G9C C29U C55G	≤ 0.5
G9C C29U C55U	0.572
G9A U19C A69C	0.834
G9C A20G G50C	≤ 0.5
G9C C30U U47A G67C	0.559
G9A U59A A69G	0.697
G9C A15C U35C U59A G63A	≤ 0.5
G9C C22G C61A	0.611
G9A U13A A15G C27U	≤ 0.5
G9C A70C	0.866
G9C C24U C30G G51A C60U	≤ 0.5
G9C C11G	0.525
G9C C11G G58A	≤ 0.5
G9C A14U A45U C49G C55G G67C	≤ 0.5

Variant	yeast fitness
G9C C30A G38A A42G	0.515
G9A G63A	1.06
G9A G39A A45G G50A A69U	0.548
G9C A15U U28G C66A	≤ 0.5
G9A U28C A40C G48A	≤ 0.5
G9A G58U A70G	0.984
G9A U28C C30U A69U	≤ 0.5
G9C C34A A57U	≤ 0.5
G9C A42U U54C	≤ 0.5
G9C A14C G44C U64G A70C	≤ 0.5
G9C C49U C55U U64C	≤ 0.5
G9C A37G G41A C61G	≤ 0.5
G9C A43C	0.58
G9A U19C G23C C49U	≤ 0.5
G9C C55G	0.542
G9C A65C A70U	0.539
G9A G48C U53G	≤ 0.5
G9A G39C C62G U64C	0.568
G9C C11G C24U	≤ 0.5
G9C G12A	0.629
G9C A14G C62U G63C A70C	≤ 0.5
G9C G10C G18C C33U G44C C46U C62U	0.599
G9C C11A A14G U47G A69C	≤ 0.5
G9A G39A G63C	0.556

Variant	yeast fitness
G9C C24U C30G G51A C60U A69C	≤ 0.5
G9A U26G	0.967
G9C A21C A57G	≤ 0.5
G9A U19A C49G U59C	≤ 0.5
G9C A14G U26A U32G	≤ 0.5
G9C C30A	0.664
G9C C30G	0.578
G9C C30U	0.628
G9A U19C C49G	0.634
G9C A42C C49G G68A	≤ 0.5
G9A U35C A42U G63A	≤ 0.5
G9A U19C G23C	≤ 0.5
G9C C11U G18C C31A	≤ 0.5
G9C A21U C27U	≤ 0.5
G9C A43C C55G	≤ 0.5
G9A G39C C66U	0.606
G9C C33G G39A C66G	0.59
G9A G39C A43C A57C	≤ 0.5
G9C A40C G51C U64C	0.79
G9C C24G A40U C55A	≤ 0.5
G9C C24A C62G A69C	≤ 0.5
G9C	0.853
G9A U28A C62U G68A	≤ 0.5
G9C G10C C61U	≤ 0.5

Variant	yeast fitness
G9C C34G C61U C66U	0.58
G9C C29G C34G C60G	0.534
G9C A36C C55U	≤ 0.5
G9C A36C C55A	0.525
G9A G56C C61U	0.603
G9C C22G C30U	0.648
G9C A20U U28A C62U	≤ 0.5
G9A U54A A69C	0.746
G9A G50A	1
G9C A42C A69C	0.564
G9A U26A A36U A40C A65U	≤ 0.5
G9A U16A G23C C24A U28G C34U A37U	≤ 0.5
G9A U28C G44A G51C G58C G68C	≤ 0.5
G9C C27U A40U A65G	≤ 0.5
G9A U26A A43U C55U	≤ 0.5
G9C C31U A65U	≤ 0.5
G9A G58A G67A	0.959
G9C A14C C22G G52A U53A	0.503
G9C A15C U16A A70C	≤ 0.5
G9C A14C G18A G44C A57C	≤ 0.5
G9C C24U C30G	≤ 0.5
G9C A15G A21G G48A C49G C60A	≤ 0.5
G9C A42G G52A	≤ 0.5
